For 2 molecules, Activity and GI50 results are on record in ChEMBL document CHEMBL4680226, “Design, synthesis, and evaluation of N-phenyl-4-(2-phenylsulfonamido)-benzamides as microtubule-targeting agents in drug-resistant cancer cells, displaying HDAC inhibitory response” (Eur J Med Chem, 2020).

Assay [1] relates to KB-VIN. In words: Induction of apoptosis in human KB-VIN cells assessed as increase in cleaved caspase-8 expression at 0.1 uM measured after 48 hrs by Western blot analysis. It counts as functional, cell-based. The method in brief: (§1)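 Resistant KB cells attached overnight, then drug-treated at the stated concentrations and times (24 h or 48 h). Lysates were immunoblotted for cleaved PARP, caspase-3, -8 and -9, and γH2AX, with anti-mouse or anti-rabbit IgG secondaries.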
In general terms: Immunoblotting shows a protein as a band on a membrane.

Assay [2] in a line: Antiproliferative activity against human KB-VIN cells incubated for 48 hrs by SRB assay. To be noted: KBVIN. It counts as functional. The method in brief: (§2)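 KB parental and resistant sublines kept in RPMI 1640 with 5% FBS at 37 °C, 5% CO2. Cells plated, left overnight, then given graded compound concentrations for 48 h. A time-zero plate was fixed with 10% TCA at dosing. Cells were stained with 0.4% SRB in 1% acetic acid, unbound dye washed off, bound dye dissolved in 10 mM Tris base, and absorbance read at 515 nm.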

For assay [3], the target named is T1, Tubulin (Homo sapiens) (UniProt P68371+Q9H4B7+P0DPH7+P68366+Q13509+Q71U36+P04350+Q3ZCM7+P07437+P68363+Q9BQE3+Q6PEY2+Q13885+Q9BVA1+Q9BUF5). In words: Induction of microtubule disruption in human KB-VIN cells assessed as polymerized fraction at 0.1 uM measured after 16 hrs by SDS-PAGE analysis (reference value: 23.1 to 25.5%). The class given is cell-based. The method in brief:
(§3)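 KB-Vin or KB-7D cells treated 16 h, then lysed 5 min at 37 °C in the dark in hypotonic buffer (1% NP-40, 1 mmol/L MgCl2, 2 mmol/L EGTA, 50 mmol/L Tris-HCl pH 6.8, protease inhibitors). Spun 13000 rpm, 10 min, room temperature. Soluble supernatant and resuspended polymerized pellet run on SDS-PAGE.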

Assay [4] deals with KB-VIN. In words: Induction of apoptosis in human KB-VIN cells assessed as increase in cleaved PARP expression at 0.1 uM measured after 24 hrs by Western blot analysis. It counts as functional, cell-based. The method in brief:
as §1

The target in assay [5] is T1, Tubulin (Homo sapiens). In words: Induction of microtubule disruption in human KB7D cells assessed as polymerized fraction at 0.01 uM measured after 16 hrs by SDS-PAGE analysis (reference value: 26.4 to 29%). It counts as cell-based. Summed up:
as §3

Assay [6] deals with KB-VIN. In words: Induction of apoptosis in human KB-VIN cells assessed as increase in cleaved caspase-8 expression at 0.1 uM measured after 24 hrs by Western blot analysis. It counts as functional, cell-based. Summed up: as §1
Assay [7] relates to KB-VIN. In words: Cell cycle arrest in human KB-VIN cells assessed as increase in accumulation at sub-G1 phase at 0.1 uM measured after 48 hrs by propidium iodide staining based flow cytometry. The class given is functional. Summed up: (§4)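 Cells seeded at 2.5×10^5 per well and exposed to DMSO or compound for the stated times. They were washed in PBS and fixed overnight in ice-cold 70% ethanol at −20 °C. Staining used propidium iodide 80 µg/mL with 0.1% Triton X-100 and RNase A 100 µg/mL in PBS. DNA content was read by FACScan flow cytometry.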

The test system of assay [8] is KB-VIN. In words: Induction of apoptosis in human KB-VIN cells assessed as increase in activated gammaH2AX expression at 0.1 uM measured after 48 hrs by Western blot analysis. It counts as functional, cell-based. The method in brief: as §1
The test system of assay [9] is KB-VIN. In words: Induction of apoptosis in human KB-VIN cells assessed as increase in cleaved PARP expression at 0.1 uM measured after 48 hrs by Western blot analysis. The class given is functional, cell-based. The method in brief:
as §1

For assay [10], the system named is KB-VIN. In words: Cell cycle arrest in human KB-VIN cells assessed as increase in accumulation at sub-G1 phase at 0.01 to 0.1 uM measured after 24 hrs by propidium iodide staining based flow cytometry. It counts as functional. The conditions noted are these: dose 0.01-0.1 µM. Summed up:
as §4
Background: Flow cytometry measures light scatter and fluorescence of single cells or particles in a stream.

Assay [11] concerns the target T1, Tubulin (Homo sapiens). Kind of assay: Induction of microtubule disruption in human KB7D cells assessed as polymerized fraction at 1 uM measured after 16 hrs by SDS-PAGE analysis (reference value: 26.4 to 29%). It counts as cell-based. Summed up: as §3
The target of assay [12] is T1, Tubulin (Homo sapiens). In words: Induction of microtubule disruption in human KB7D cells assessed as polymerized fraction at 0.1 uM measured after 16 hrs by SDS-PAGE analysis (reference value: 26.4 to 29%). The class given is cell-based. The method in brief:
as §3

Assay [13] deals with KB-VIN. In words: Induction of apoptosis in human KB-VIN cells assessed as increase in cleaved caspase-9 expression at 0.1 uM measured after 24 hrs by Western blot analysis. The class given is functional, cell-based. Summed up: as §1
In assay [14] the target is T1, Tubulin (Homo sapiens). In words: Induction of microtubule disruption in human KB7D cells at 1 uM measured after 24 hrs by DAPI staining based deconvolution fluorescence microscopic analysis. It counts as cell-based. The method in brief:
(§5)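 Cells on glass coverslips treated 24 h, fixed in 4% paraformaldehyde for 15 min, and permeabilized with 0.5% Triton X-100. Blocked in PBS/2% BSA, stained with anti-beta-tubulin (1:250) and Alexa 488 anti-mouse (1:250), and mounted with DAPI. Imaged by wide-field deconvolution microscopy.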

Assay [15] concerns the target T1, Tubulin (Homo sapiens). Kind of assay: Induction of microtubule disruption in human KB-VIN cells at 1 uM measured after 24 hrs by DAPI staining based deconvolution fluorescence microscopic analysis. The class given is cell-based. Summed up: as §5
Assay [16] deals with KB-VIN. In words: Induction of apoptosis in human KB-VIN cells assessed as increase in activated gammaH2AX expression at 0.1 uM measured after 24 hrs by Western blot analysis. It counts as functional, cell-based. The method in brief:
as §1

The test system of assay [17] is KB-VIN. In words: Induction of apoptosis in human KB-VIN cells assessed as increase in cleaved caspase-9 expression at 0.1 uM measured after 48 hrs by Western blot analysis. The class given is functional, cell-based. The method in brief: as §1
Another assay relates to KB. In words: Antiproliferative activity against human KB cells incubated for 48 hrs by SRB assay. It counts as functional. The method in brief:
as §2
(Sulforhodamine B stains cellular protein and so reports cell mass.)

For assay [18], the target named is T1, Tubulin (Homo sapiens). Kind of assay: Induction of microtubule disruption in human KB-VIN cells assessed as polymerized fraction at 1 uM measured after 16 hrs by SDS-PAGE analysis (reference value: 23.1 to 25.5%). It counts as cell-based. The method in brief: as §3
Assay [19] concerns the target T1, Tubulin (Homo sapiens). Kind of assay: Induction of microtubule disruption in human KB-VIN cells assessed as polymerized fraction at 0.01 uM measured after 16 hrs by SDS-PAGE analysis (reference value: 23.1 to 25.5%). It counts as cell-based. The method in brief: as §3
The subject of assay [20] is KB-VIN. In words: Induction of apoptosis in human KB-VIN cells assessed as increase in cleaved caspase-3 expression at 0.1 uM measured after 48 hrs by Western blot analysis. The class given is functional, cell-based. The method in brief:
as §1

Assay [21] deals with KB-VIN. In words: Induction of apoptosis in human KB-VIN cells assessed as increase in cleaved caspase-3 expression at 0.1 uM measured after 24 hrs by Western blot analysis. The class given is functional, cell-based. Summed up: as §1
Assay [22] deals with T1, Tubulin (Homo sapiens). In words: Induction of microtubule aggregation in human KB7D cells assessed as polymerized fraction at 0.1 uM measured after 16 hrs by SDS-PAGE analysis (reference value: 34%). It counts as cell-based. The method in brief: as §3
The target in assay [23] is T1, Tubulin (Homo sapiens). Kind of assay: Induction of microtubule aggregation in human KB-VIN cells assessed as polymerized fraction at 1 uM measured after 16 hrs by SDS-PAGE analysis (reference value: 34%). It counts as cell-based. The method in brief: as §3
Assay [24] has as its target T1, Tubulin (Homo sapiens). In words: Induction of microtubule aggregation in human KB-VIN cells at 1 uM measured after 24 hrs by DAPI staining based deconvolution fluorescence microscopic analysis. The class given is cell-based. Summed up:
as §5

Assay [25] concerns the target T1, Tubulin (Homo sapiens). In words: Induction of microtubule aggregation in human KB-VIN cells assessed as polymerized fraction at 0.01 uM measured after 16 hrs by SDS-PAGE analysis (reference value: 34%). It counts as cell-based. The method in brief:
as §3

Assay [26] concerns the target T1, Tubulin (Homo sapiens). In words: Induction of microtubule aggregation in human KB7D cells assessed as polymerized fraction at 1 uM measured after 16 hrs by SDS-PAGE analysis (reference value: 34%). The class given is cell-based. Summed up: as §3
Assay [27] concerns the target T1, Tubulin (Homo sapiens). In words: Induction of microtubule aggregation in human KB-VIN cells assessed as polymerized fraction at 0.1 uM measured after 16 hrs by SDS-PAGE analysis (reference value: 34%). The class given is cell-based. The method in brief: as §3
In assay [28] the target is T1, Tubulin (Homo sapiens). In words: Induction of microtubule aggregation in human KB7D cells at 1 uM measured after 24 hrs by DAPI staining based deconvolution fluorescence microscopic analysis. The class given is cell-based. The method in brief: as §5
In assay [29] the target is T1, Tubulin (Homo sapiens). Kind of assay: Induction of microtubule aggregation in human KB7D cells assessed as polymerized fraction at 0.01 uM measured after 16 hrs by SDS-PAGE analysis (reference value: 34%). The class given is cell-based. Summed up: as §3

Each structure is given as a SMILES string. The source made the active and inactive calls. The rule behind the calls is not given here.

As for `CC[C@]1(O)C[C@H]2CN(CCc3c([nH]c4ccccc34)[C@@](C(=O)OC)(c3cc4c(cc3OC)N(C=O)[C@H]3[C@@](O)(C(=O)OC)[C@H](OC(C)=O)[C@]5(CC)C=CCN6CC[C@]43[C@@H]65)C2)C1` [VINCRISTINE], the outcome with KB-VIN [1], in the assay on KB-VIN [4], with KB-VIN [6], in the assay with KB-VIN [7], in the assay on KB-VIN [8] and in the assay on KB-VIN [9] was Active. Besides, the outcome in the assay on KB-VIN [10], in the assay with KB-VIN [13], at Tubulin (Homo sapiens) [14], at Tubulin (Homo sapiens) [15], in the assay with KB-VIN [16] and in the assay with KB-VIN [17] was Active. Also, the outcome in the assay with KB-VIN [20] and in the assay on KB-VIN [21] was Active. Besides, the concentration for 50% growth inhibition (GI50) (as a rule, the concentration giving 50% growth inhibition) in assay [2] is 219 nM; in the assay with KB it was 1.86 nM. Further, the Activity is 28.8% at Tubulin (Homo sapiens) [3]; 30.4% on Tubulin (Homo sapiens) [5]; 29.1% at Tubulin (Homo sapiens) [11]; 25.8% at Tubulin (Homo sapiens) [12]; 25.2% on Tubulin (Homo sapiens) [18]; 25.5% at Tubulin (Homo sapiens) [19].
In the case of `CC(=O)O[C@H]1C(=O)[C@@]2(C)[C@H]([C@H](OC(=O)c3ccccc3)[C@]3(O)C[C@H](OC(=O)[C@H](O)[C@@H](NC(=O)c4ccccc4)c4ccccc4)C(C)=C1C3(C)C)[C@]1(OC(C)=O)CO[C@@H]1C[C@@H]2O`, the Activity on Tubulin (Homo sapiens) [22] came to 59.7%; at Tubulin (Homo sapiens) [23] it was 46.1%; at Tubulin (Homo sapiens) [25] it was 41.1%; on Tubulin (Homo sapiens) [26], 61.5%; on Tubulin (Homo sapiens) [27], 45.9%; at Tubulin (Homo sapiens) [29], 45.9%. The outcome on Tubulin (Homo sapiens) [24] and on Tubulin (Homo sapiens) [28] was Active.
